Measured values reported in ChEMBL document CHEMBL4130571, “(+)- and (-)-Ecarlottones, Uncommon Chalconoids from Fissistigma latifolium with Pro-Apoptotic Activity” (J Nat Prod, 2017).
pKi: −log10 of the molar value. Calls of active or inactive are those of the source. The calls are words filed in the database; no cut-off is given here.

Tests used:
[1] = molecular target: Induced myeloid leukemia cell differentiation protein Mcl-1/BH3-interacting domain death agonist (Homo sapiens, UniProt Q07820); test: Inhibition of His-tagged MCL1 (unknown origin)/5-carboxyfluorescein-labeled Bid (unknown origin) protein protein interaction after 1 hr by fluorescence polarization assay
Method in brief: (§1)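 Competition FP assay displacing a fluorescent-tagged BH3-domain probe (Bak peptide for Bcl-xL, Bid peptide for Mcl-1). Run in triplicate, with reference BH3-mimetic positive controls.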

Bcl-xL/BAK = Bcl-xL/BAK (Homo sapiens, UniProt Q07817); test: Inhibition of His-tagged Bcl-xL (unknown origin)/5-carboxyfluorescein-labeled Bak (unknown origin) protein protein interaction after 1 hr by fluorescence polarization assay; method in brief: as §1
KB = test: Cytotoxicity against human KB cells up to 10 uM; format: functional, cell-based
HUVEC (Homo sapiens) = test: Cytotoxicity against HUVEC cells up to 10 uM

Induced myeloid leukemia cell differentiation protein Mcl-1/BH3-interacting domain death agonist, sequence (Q07820 whole entry, the tested form may be a part): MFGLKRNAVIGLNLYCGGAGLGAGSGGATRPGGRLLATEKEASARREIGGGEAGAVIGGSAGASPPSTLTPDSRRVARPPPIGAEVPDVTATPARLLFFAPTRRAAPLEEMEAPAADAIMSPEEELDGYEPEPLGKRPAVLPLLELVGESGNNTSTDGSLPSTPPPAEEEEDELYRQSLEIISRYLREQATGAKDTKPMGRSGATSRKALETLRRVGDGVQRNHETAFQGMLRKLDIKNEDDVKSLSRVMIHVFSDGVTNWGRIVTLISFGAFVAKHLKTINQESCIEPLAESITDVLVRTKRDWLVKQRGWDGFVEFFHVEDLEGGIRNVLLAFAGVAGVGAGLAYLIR
Induced myeloid leukemia cell differentiation protein Mcl-1/BH3-interacting domain death agonist, sequence (P55957 whole entry, further chain, the tested form may be a part): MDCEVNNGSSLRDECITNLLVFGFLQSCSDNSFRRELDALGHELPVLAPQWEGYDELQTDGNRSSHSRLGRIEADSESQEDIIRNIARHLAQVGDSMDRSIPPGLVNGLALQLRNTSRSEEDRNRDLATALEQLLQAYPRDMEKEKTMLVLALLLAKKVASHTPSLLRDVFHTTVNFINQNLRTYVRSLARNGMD
Bcl-xL/BAK, sequence (Q07817 whole entry): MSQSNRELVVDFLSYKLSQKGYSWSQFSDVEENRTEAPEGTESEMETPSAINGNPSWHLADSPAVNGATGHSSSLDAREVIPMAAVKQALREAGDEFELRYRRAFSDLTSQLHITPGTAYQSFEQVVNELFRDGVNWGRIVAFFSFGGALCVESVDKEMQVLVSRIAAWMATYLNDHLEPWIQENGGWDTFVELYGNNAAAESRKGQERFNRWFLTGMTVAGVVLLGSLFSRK
Bcl-xL/BAK, sequence (Q16611 whole entry, further chain): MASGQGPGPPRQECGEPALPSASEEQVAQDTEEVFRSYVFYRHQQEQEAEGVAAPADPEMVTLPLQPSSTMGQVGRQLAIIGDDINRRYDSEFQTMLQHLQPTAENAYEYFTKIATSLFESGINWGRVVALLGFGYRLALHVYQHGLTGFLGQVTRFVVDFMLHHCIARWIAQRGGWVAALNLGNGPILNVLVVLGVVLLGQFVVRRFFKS

SMILES | pKi [1] | pKi (Bcl-xL/BAK) | Activity (KB) | Activity (HUVEC (Homo sapiens))
COC1=C(O)C(=O)/C(=C(\O)[C@@H]2CC=C(CCC=C(C)C)C[C@H]2c2ccccc2)C(=O)C1=O | 5.62 | 5.32 | inactive | inactive
COC1=C(OC)C(=O)C2=C(O[C@@H](c3ccccc3)CC2=O)C1=O | < 4.48 | < 4.64 | inactive | inactive
CC(=O)C1CC(CCC=C(C)C)=CCC1c1ccccc1 (racemic) | < 4.48 | < 4.64 | inactive | inactive
COc1c(O)c2c(c(O)c1OC)C(=O)C[C@H](c1ccccc1)O2 | < 4.48 | < 4.64 | inactive | inactive
CC(C)=CCCC1=CCC(C(=O)O)C(c2ccccc2)C1 (racemic) | < 4.48 | < 4.64 | inactive | inactive
CC(C)=CCC[C@H](C)[C@@H]1C=C[C@]2(C(=O)O)[C@@H](CC(C)=C[C@H]2/C=C(\C)C2CCC(C(=O)O)CC2)C1 (some centres not stated) | – | 5.59 | – | –
CC(=O)C1CC=C(CCC=C(C)C)CC1c1ccccc1 (racemic) | < 4.48 | < 4.64 | inactive | inactive
COc1cc(/C=C/c2ccccc2)oc(=O)c1 [DESMETHOXYYANGONIN] | < 4.48 | < 4.64 | inactive | inactive
COC1=C(O)C(=O)/C(=C(\O)[C@H]2CC=C(CCC=C(C)C)C[C@@H]2c2ccccc2)C(=O)C1=O | 5.13 | < 4.64 | inactive | inactive
COC1=C(O)C(=O)/C(=C(\O)C2CC=C(CCC=C(C)C)CC2c2ccccc2)C(=O)C1=O (racemic) | 5.51 | 4.76 | inactive | inactive
